The test system of one assay is K562. As to the kind of experiment: Anticancer activity against human K562 cells after 48 hrs by SRB assay. The class given is functional. To be noted: K562, 48 h.
Another assay has as its system OVCAR-3. The experiment in a line: Anticancer activity against human OVCAR-3 cells after 48 hrs by SRB assay. Format: functional. To be noted: OVCAR-3, 48 h.
For a further assay, the system named is NCI-H522. The experiment in a line: Anticancer activity against human NCI-H522 cells after 48 hrs by SRB assay. The class given is functional. To be noted: NCI-H522, 48 h. (The SRB assay estimates cell density from bound dye.)
Another assay has as its system HCC 2998. As to the kind of experiment: Anticancer activity against human HCC2998 cells after 48 hrs by SRB assay. The class given is functional. To be noted: HCC 2998, 48 h.
Another assay deals with A498. As to the kind of experiment: Anticancer activity against human A498 cells after 48 hrs by SRB assay. Format: functional. To be noted: A498, 48 h.
For the next assay, the system named is CAKI-1. As to the kind of experiment: Anticancer activity against human Caki1 cells after 48 hrs by SRB assay. To be noted: CAKI-1, 48 h. The class given is functional.
The test system of a further assay is A549. As to the kind of experiment: Anticancer activity against human A549 cells after 48 hrs by SRB assay. The class given is functional. To be noted: A549, 48 h. Put shortly: (§1)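 Grown in RPMI 1640 with 10% FBS and 2 mM L-glutamine at 37 °C, 5% CO2. Seeded at densities set by doubling time, then preincubated 24 h. Continuous 48 h drug exposure at four concentrations (0.1, 1, 10, 100), triplicate wells. Fixed with cold TCA (final 10%) at 4 °C, 60 min. Stained with 0.4% SRB in 1% acetic acid, eluted with 10 mM Tris base, read at 540/690 nm. Percent growth versus control wells.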

The test system of the next assay is M14. The experiment in a line: Anticancer activity against human M14 cells after 48 hrs by SRB assay. Format: functional. To be noted: M14, 48 h.
The test system of another assay is A-375. The experiment in a line: Induction of apoptosis in human A375 cells assessed as caspase3 activation at 4 uM after 24 hrs by fluorimetry. Format: functional, cell-based. A digest of the protocol: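 Caspase-3 activity was measured by a fluorometric assay on lysates of treated and untreated A375 cells.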
The next assay has as its system CCRF-CEM. The experiment in a line: Anticancer activity against human CCRF-CEM cells after 48 hrs by SRB assay. Format: functional.
For another assay, the system named is NCI-H460. As to the kind of experiment: Anticancer activity against human NCI-H460 cells after 48 hrs by SRB assay. To be noted: NCI-H460, 48 h. The class given is functional.
For the next assay, the system named is MCF7. The experiment in a line: Anticancer activity against human MCF7 cells after 48 hrs by SRB assay. Format: functional. To be noted: MCF7, 48 h. A digest of the protocol:
as §1

The subject of another assay is Malme-3M. As to the kind of experiment: Anticancer activity against human MALME-3M cells after 48 hrs by SRB assay. Format: functional.
A further assay deals with 786-0. The experiment in a line: Anticancer activity against human 786-0 cells after 48 hrs by SRB assay. To be noted: 786-0, 48 h. Format: functional.
For a further assay, the system named is MDA-MB-435. The experiment in a line: Anticancer activity against human MDA-MB-435 cells after 48 hrs by SRB assay. Format: functional. To be noted: MDA-MB-435, 48 h.
In the next assay the test system is NCI-H226. As to the kind of experiment: Anticancer activity against human NCI-H226 cells after 48 hrs by SRB assay. Format: functional. To be noted: NCI-H226, 48 h.
A further assay relates to SF-268. As to the kind of experiment: Anticancer activity against human SF268 cells after 48 hrs by SRB assay. The class given is functional. To be noted: SF-268, 48 h.
Another assay concerns DU-145. As to the kind of experiment: Anticancer activity against human DU145 cells after 48 hrs by SRB assay. The class given is functional. To be noted: DU-145, 48 h.
The next assay concerns TK-10. As to the kind of experiment: Anticancer activity against human TK10 cells after 48 hrs by SRB assay. The class given is functional. To be noted: TK-10, 48 h.
Another assay has as its system MOLT-4. The experiment in a line: Anticancer activity against human MOLT4 cells after 48 hrs by SRB assay. The class given is functional. To be noted: MOLT-4, 48 h.
The test system of another assay is NCI-H23. The experiment in a line: Anticancer activity against human NCI-H23 cells after 48 hrs by SRB assay. Format: functional. To be noted: NCI-H23, 48 h.
In a further assay the test system is ACHN. As to the kind of experiment: Anticancer activity against human ACHN cells after 48 hrs by SRB assay. The class given is functional.
For a further assay, the system named is HL-60(TB). The experiment in a line: Anticancer activity against human HL-60(TB) cells after 48 hrs by SRB assay. Format: functional. To be noted: HL-60, 48 h.

By GI50 is commonly meant the concentration at which growth is held to half of that of the control. A higher GI50 goes with less potent growth inhibition.

The structures appear in SMILES notation. Activity calls are given as the source filed them. The calls are words filed in the database; no cut-off is given here.

With `COc1ccc(C2=NOC(c3cc(OC)c(OC)c(OC)c3)C2)cc1OCCCCOc1cc2c(cc1OC)C(=O)N1CCC[C@H]1C=N2` (stereo partly drawn), the 50% growth inhibitory concentration (GI50) was determined as 0.12 µM in the assay with K562; 0.27 µM in the assay with OVCAR-3; 0.12 µM in the assay on NCI-H522; 0.19 µM in the assay with HCC 2998; 0.18 µM in the assay on A498; 0.25 µM in the assay on CAKI-1. Further, the concentration for 50% growth inhibition (GI50) in the assay with A549 came to 0.26 µM; in the assay with M14 it was 0.18 µM; with CCRF-CEM, 0.16 µM; in the assay on NCI-H460, 0.21 µM; with MCF7, 0.2 µM; with Malme-3M, 0.21 µM. For the same compound, the concentration for 50% growth inhibition (GI50) in the assay on 786-0 stood at 0.28 µM; with MDA-MB-435, 0.17 µM; in the assay on NCI-H226, 0.17 µM; with SF-268, 0.34 µM; in the assay with DU-145, 0.58 µM; with TK-10, 0.28 µM. The concentration for 50% growth inhibition (GI50) with MOLT-4 amounted to 0.2 µM; in the assay with NCI-H23, 0.27 µM; in the assay with ACHN, 0.28 µM; with HL-60(TB), 0.18 µM. Further, the result in the assay on A-375 was Active.

The values are drawn from ChEMBL document CHEMBL1240422, “Design, synthesis and biological evaluation of 3,5-diaryl-isoxazoline/isoxazole-pyrrolobenzodiazepine conjugates as potential anticancer agents” (2010).
